# Measurements from ChEMBL document CHEMBL3877264, “Quinolidene-rhodanine conjugates: Facile synthesis and biological evaluation” (Eur J Med Chem, 2017).
# Key:
# Format in all cases: functional
# [1] = system: Bacillus subtilis; test: Growth inhibition of Bacillus subtilis NCIM 2079 at 30 ug/ml measured after 12 hrs relative to control; settings: NCIM 2079, 12 h, read-out: GI
# In short: (§1)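 Bacteria grown in LB at 37 °C and 180 rpm to OD 1. Compounds added to wells, then 0.1% inoculum of 1 OD culture (620 nm). Growth read as OD at 620 nm after 8 h for gram-negative and after 12 h for gram-positive strains.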
# [2] = system: Mycobacterium tuberculosis; test: Growth inhibition of Mycobacterium tuberculosis H37Ra ATCC 25177 at active stage measured after 8 days by XTT dye based two fold dilution method; settings: H37Ra ATCC 25177, 192 h
# In short: (§2)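 MTB H37Ra was grown in Dubos medium, then exposed in Mycobacterium pheli minimal medium (pH 6.6) to compounds dissolved in DMSO. The assay ended on day 8 (active) or day 12 (dormant). Viable cells were measured by XTT reduction menadione assay at 470 nm, blank-corrected, relative to vehicle control. Triplicates were expressed as mean ± SD. MIC came from dose-response curves.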
# [3] = system: Mycobacterium tuberculosis; test: Growth inhibition of Mycobacterium bovis BCG ATCC 35743 at dormant stage at 10 ug/ml measured after 12 days by nitrate reductase dye based two fold dilution method relative to control; settings: BCG str. ATCC 35743, 288 h, read-out: GI
# In short: (§3)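 M. bovis BCG was grown in Dubos medium and assayed in Mycobacterium pheli minimal medium (pH 6.6), with compounds from DMSO stocks. Incubation lasted 8 days for active and 12 days for dormant cultures. Viability was read by nitrate reductase at 540 nm against cell-free blanks, with vehicle set as 100% growth. Primary screen was at 30, 10 and 3 µg/ml, in triplicate, mean ± SD. MIC was taken from dose-response curves.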
# [4] = system: Staphylococcus aureus; test: Growth inhibition of Staphylococcus aureus NCIM 2010 at 30 ug/ml measured after 12 hrs relative to control; settings: NCIM 2010, 12 h, read-out: GI; in short: as §1
# [5] = system: Staphylococcus aureus; test: Antibacterial activity against of Staphylococcus aureus NCIM 2010 measured after 12 hrs; settings: NCIM 2010, 12 h; in short: as §1
# [6] = system: Pseudomonas fluorescens; test: Growth inhibition of Pseudomonas fluorescens NCIM 2036 at 3 ug/ml measured after 8 hrs relative to control; settings: NCIM 2036, 8 h, read-out: GI; in short: as §1
# [7] = system: Bacillus subtilis; test: Antibacterial activity against Bacillus subtilis NCIM 2079 measured after 12 hrs; settings: NCIM 2079, 12 h; in short: as §1
# [8] = system: Staphylococcus aureus; test: Growth inhibition of Staphylococcus aureus NCIM 2010 at 3 ug/ml measured after 12 hrs relative to control; settings: NCIM 2010, 12 h, read-out: GI; in short: as §1
# [9] = Antifungal activity against Cryptococcus neoformans NCIM 576 by standard agar method
# In short: (§4)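 MICs determined by standard agar method; DMSO as solvent control.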
# [10] = system: Escherichia coli; test: Growth inhibition of Escherichia coli NCIM 2688 at 30 ug/ml measured after 8 hrs relative to control; settings: NCIM 2688, 8 h, read-out: GI; in short: as §1
# [11] = system: Mycobacterium tuberculosis; test: Growth inhibition of Mycobacterium tuberculosis H37Ra ATCC 25177 at dormant stage measured after 12 days by XTT dye based two fold dilution method; settings: H37Ra ATCC 25177, 288 h; in short: as §2
# [12] = Antifungal activity against Fusarium oxysporum NCIM 1332 by standard agar method; in short: as §4
# [13] = system: Bacillus subtilis; test: Growth inhibition of Bacillus subtilis NCIM 2079 at 3 ug/ml measured after 12 hrs relative to control; settings: NCIM 2079, 12 h, read-out: GI; in short: as §1
# [14] = system: Escherichia coli; test: Growth inhibition of Escherichia coli NCIM 2688 at 10 ug/ml measured after 8 hrs relative to control; settings: NCIM 2688, 8 h, read-out: GI; in short: as §1
# [15] = system: Mycobacterium tuberculosis; test: Growth inhibition of Mycobacterium bovis BCG ATCC 35743 at dormant stage at 30 ug/ml measured after 12 days by nitrate reductase dye based two fold dilution method relative to control; settings: BCG str. ATCC 35743, 288 h, read-out: GI; in short: as §3
# [16] = system: Pseudomonas fluorescens; test: Growth inhibition of Pseudomonas fluorescens NCIM 2036 at 30 ug/ml measured after 8 hrs relative to control; settings: NCIM 2036, 8 h, read-out: GI; in short: as §1
# [17] = system: Pseudomonas fluorescens; test: Growth inhibition of Pseudomonas fluorescens NCIM 2036 at 10 ug/ml measured after 8 hrs relative to control; settings: NCIM 2036, 8 h, read-out: GI; in short: as §1
# [18] = system: Aspergillus flavus; test: Antifungal activity against Aspergillus flavus NCIM 539 by standard agar method; in short: as §4
# [19] = system: Candida albicans; test: Antifungal activity against Candida albicans NCIM 3471 by standard agar method; in short: as §4
# [20] = system: Mycobacterium tuberculosis; test: Growth inhibition of Mycobacterium bovis BCG ATCC 35743 at active stage measured after 8 days by nitrate reductase dye based two fold dilution method; settings: BCG str. ATCC 35743, 192 h; in short: as §3
# [21] = system: Staphylococcus aureus; test: Growth inhibition of Staphylococcus aureus NCIM 2010 at 10 ug/ml measured after 12 hrs relative to control; settings: NCIM 2010, 12 h, read-out: GI; in short: as §1
# [22] = system: Mycobacterium tuberculosis; test: Growth inhibition of Mycobacterium bovis BCG ATCC 35743 at dormant stage at 3 ug/ml measured after 12 days by nitrate reductase dye based two fold dilution method relative to control; settings: BCG str. ATCC 35743, 288 h, read-out: GI; in short: as §3
# [23] = system: Aspergillus niger; test: Antifungal activity against Aspergillus niger NCIM 1196 by standard agar method; in short: as §4
# [24] = system: Escherichia coli; test: Growth inhibition of Escherichia coli NCIM 2688 at 3 ug/ml measured after 8 hrs relative to control; settings: NCIM 2688, 8 h, read-out: GI; in short: as §1
# [25] = system: Escherichia coli; test: Antibacterial activity against Escherichia coli NCIM 2688 measured after 8 hrs; settings: NCIM 2688, 8 h; in short: as §1
# [26] = system: Mycobacterium tuberculosis; test: Growth inhibition of Mycobacterium bovis BCG ATCC 35743 at dormant stage measured after 12 days by nitrate reductase dye based two fold dilution method; settings: BCG str. ATCC 35743, 288 h; in short: as §3
# [27] = system: Bacillus subtilis; test: Growth inhibition of Bacillus subtilis NCIM 2079 at 10 ug/ml measured after 12 hrs relative to control; settings: NCIM 2079, 12 h, read-out: GI; in short: as §1
# [28] = system: Pseudomonas fluorescens; test: Antibacterial activity against Pseudomonas fluorescens NCIM 2036 measured after 8 hrs; settings: NCIM 2036, 8 h; in short: as §1
SMILES,inhibition of growth at 30 µg/mL [1],IC50 [2],IC90 [2],inhibition of growth at 10 µg/mL [3],inhibition of growth at 30 µg/mL [4],MIC [5],inhibition of growth at 3 µg/mL [6],MIC [7],inhibition of growth at 3 µg/mL [8],MIC [9],inhibition of growth at 30 µg/mL [10],IC50 [11],IC90 [11],MIC [12],inhibition of growth at 3 µg/mL [13],inhibition of growth at 10 µg/mL [14],inhibition of growth at 30 µg/mL [15],inhibition of growth at 30 µg/mL [16],MIC [19],MIC [23],also measured
Cc1ccc2nc(Cl)c(/C=C3\SC(=S)N(CCC(=O)O)C3=O)cc2c1,-31.1%,> 30 µg/mL,> 30 µg/mL,-7.25%,-19.6%,> 30 µg/mL,5.35%,> 30 µg/mL,-9.82%,175 µg/mL,-49%,> 30 µg/mL,> 30 µg/mL,100 µg/mL,-20.6%,-47.6%,-14.8%,-6.24%,50 µg/mL,100 µg/mL,inhibition of growth at 10 µg/mL [17]: 1.64%; MIC [18]: 150 µg/mL; IC50 [20]: > 30 µg/mL; IC90 [20]: > 30 µg/mL; inhibition of growth at 10 µg/mL [21]: -13.6%; inhibition of growth at 3 µg/mL [22]: -7.58%; inhibition of growth at 3 µg/mL [24]: -37.5%; MIC [25]: > 30 µg/mL; IC50 [26]: > 30 µg/mL; IC90 [26]: > 30 µg/mL; inhibition of growth at 10 µg/mL [27]: -25.6%; MIC [28]: > 30 µg/mL
O=C(O)CN1C(=O)/C(=C/c2cc3ccccc3nc2Cl)SC1=S,-22.6%,> 30 µg/mL,> 30 µg/mL,32.9%,-7.84%,> 30 µg/mL,-16.1%,> 30 µg/mL,-17.2%,100 µg/mL,-12.1%,> 30 µg/mL,> 30 µg/mL,125 µg/mL,-12%,-8.37%,34.2%,13.8%,125 µg/mL,100 µg/mL,inhibition of growth at 10 µg/mL [17]: -75.5%; IC50 [20]: > 30 µg/mL; IC90 [20]: > 30 µg/mL; inhibition of growth at 10 µg/mL [21]: -8.62%; inhibition of growth at 3 µg/mL [22]: 23.5%; inhibition of growth at 3 µg/mL [24]: -10.4%; MIC [25]: > 30 µg/mL; IC50 [26]: > 30 µg/mL; IC90 [26]: > 30 µg/mL; inhibition of growth at 10 µg/mL [27]: -24.5%; MIC [28]: > 30 µg/mL
O=C(O)CN1C(=O)/C(=C/c2cc3cc(Cl)ccc3nc2Cl)SC1=S,1.23%,> 30 µg/mL,> 30 µg/mL,2.07%,-32.2%,> 30 µg/mL,-72.5%,> 30 µg/mL,-1.15%,125 µg/mL,-14%,> 30 µg/mL,> 30 µg/mL,150 µg/mL,-4.86%,-12.4%,9.92%,-2.12%,125 µg/mL,100 µg/mL,inhibition of growth at 10 µg/mL [17]: -1.23%; MIC [18]: 150 µg/mL; IC50 [20]: > 30 µg/mL; IC90 [20]: > 30 µg/mL; inhibition of growth at 10 µg/mL [21]: 3.88%; inhibition of growth at 3 µg/mL [22]: -9.46%; inhibition of growth at 3 µg/mL [24]: -12.7%; MIC [25]: > 30 µg/mL; IC50 [26]: > 30 µg/mL; IC90 [26]: > 30 µg/mL; inhibition of growth at 10 µg/mL [27]: -12.6%; MIC [28]: > 30 µg/mL
Cc1ccc2cc(/C=C3\SC(=S)NC3=O)c(Cl)nc2c1,-9.15%,> 30 µg/mL,> 30 µg/mL,15%,6.45%,> 30 µg/mL,-8.82%,> 30 µg/mL,-13.7%,50 µg/mL,12.9%,> 30 µg/mL,> 30 µg/mL,100 µg/mL,-2.83%,11.3%,11.4%,12.2%,100 µg/mL,75 µg/mL,inhibition of growth at 10 µg/mL [17]: 27.1%; MIC [18]: 50 µg/mL; IC50 [20]: > 30 µg/mL; IC90 [20]: > 30 µg/mL; inhibition of growth at 10 µg/mL [21]: -4.88%; inhibition of growth at 3 µg/mL [22]: 11.4%; inhibition of growth at 3 µg/mL [24]: 13.8%; MIC [25]: > 30 µg/mL; IC50 [26]: > 30 µg/mL; IC90 [26]: > 30 µg/mL; inhibition of growth at 10 µg/mL [27]: -4.08%; MIC [28]: > 30 µg/mL
Clc1ccc(COC(Cn2ccnc2)c2ccc(Cl)cc2Cl)c(Cl)c1 (configuration not stated) [MICONAZOLE],–,–,–,–,–,–,–,–,–,25 µg/mL,–,–,–,25 µg/mL,–,–,–,–,25 µg/mL,25 µg/mL,MIC [18]: 12.5 µg/mL
